The target of assay [1] is T1, Xanthine dehydrogenase/oxidase (Bos taurus, UniProt P80457). Kind of assay: Inhibition of bovine xanthine oxidase using xanthine as substrate preincubated for 10 mins followed by substrate addition measured for 15 mins by spectrophotometric method. To be noted: for pIC50: read-out: IC50.
Assay [2] relates to Rattus norvegicus. As to the kind of experiment: In vivo inhibition of xanthine oxidase in Wistar rat assessed as retention time of 6-MP at 50 mg/kg, ip using 6-mercaptopurine as substrate after 6 hrs by UPLC method (reference value: 4.912 min). It is filed as functional, organism-based.
The target in assay [3] is T1, Xanthine dehydrogenase/oxidase. Kind of assay: Competitive inhibition of bovine xanthine oxidase using varying levels of xanthine as substrate preincubated for 10 mins followed by substrate addition measured for 15 mins by Lineweaver-Burk plot/Dixon plot analysis. The method in brief:
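Run like the inhibition assay: XO (0.003 units/well) in 50 mM phosphate buffer pH 7.4, inhibitor in 90% DMSO, preincubated 10 min at 30 °C. Varied inhibitor and xanthine concentrations (0.0375, 0.075, 0.15, 0.300 mM), absorbance change at 295 nm over 15 min.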

The test system of assay [4] is Rattus norvegicus. As to the kind of experiment: In vivo inhibition of xanthine oxidase in Wistar rat assessed as peak area of 6-MP at 50 mg/kg, ip using 6-mercaptopurine as substrate after 6 hrs by UPLC method (reference value: 7.3 mAU). The class given is functional.
Assay [5] concerns the target Xanthine dehydrogenase/oxidase (Bos taurus) (UniProt P80457).
Assay [6] deals with Rattus norvegicus. As to the kind of experiment: In vivo inhibition of xanthine oxidase in Wistar rat at 50 mg/kg, ip using 6-mercaptopurine as substrate after 6 hrs by UPLC method relative to control. The class given is functional.

Each structure is given as a SMILES string. pIC50, pKi: −log10 of the molar value.

T1 sequence (P80457 whole entry): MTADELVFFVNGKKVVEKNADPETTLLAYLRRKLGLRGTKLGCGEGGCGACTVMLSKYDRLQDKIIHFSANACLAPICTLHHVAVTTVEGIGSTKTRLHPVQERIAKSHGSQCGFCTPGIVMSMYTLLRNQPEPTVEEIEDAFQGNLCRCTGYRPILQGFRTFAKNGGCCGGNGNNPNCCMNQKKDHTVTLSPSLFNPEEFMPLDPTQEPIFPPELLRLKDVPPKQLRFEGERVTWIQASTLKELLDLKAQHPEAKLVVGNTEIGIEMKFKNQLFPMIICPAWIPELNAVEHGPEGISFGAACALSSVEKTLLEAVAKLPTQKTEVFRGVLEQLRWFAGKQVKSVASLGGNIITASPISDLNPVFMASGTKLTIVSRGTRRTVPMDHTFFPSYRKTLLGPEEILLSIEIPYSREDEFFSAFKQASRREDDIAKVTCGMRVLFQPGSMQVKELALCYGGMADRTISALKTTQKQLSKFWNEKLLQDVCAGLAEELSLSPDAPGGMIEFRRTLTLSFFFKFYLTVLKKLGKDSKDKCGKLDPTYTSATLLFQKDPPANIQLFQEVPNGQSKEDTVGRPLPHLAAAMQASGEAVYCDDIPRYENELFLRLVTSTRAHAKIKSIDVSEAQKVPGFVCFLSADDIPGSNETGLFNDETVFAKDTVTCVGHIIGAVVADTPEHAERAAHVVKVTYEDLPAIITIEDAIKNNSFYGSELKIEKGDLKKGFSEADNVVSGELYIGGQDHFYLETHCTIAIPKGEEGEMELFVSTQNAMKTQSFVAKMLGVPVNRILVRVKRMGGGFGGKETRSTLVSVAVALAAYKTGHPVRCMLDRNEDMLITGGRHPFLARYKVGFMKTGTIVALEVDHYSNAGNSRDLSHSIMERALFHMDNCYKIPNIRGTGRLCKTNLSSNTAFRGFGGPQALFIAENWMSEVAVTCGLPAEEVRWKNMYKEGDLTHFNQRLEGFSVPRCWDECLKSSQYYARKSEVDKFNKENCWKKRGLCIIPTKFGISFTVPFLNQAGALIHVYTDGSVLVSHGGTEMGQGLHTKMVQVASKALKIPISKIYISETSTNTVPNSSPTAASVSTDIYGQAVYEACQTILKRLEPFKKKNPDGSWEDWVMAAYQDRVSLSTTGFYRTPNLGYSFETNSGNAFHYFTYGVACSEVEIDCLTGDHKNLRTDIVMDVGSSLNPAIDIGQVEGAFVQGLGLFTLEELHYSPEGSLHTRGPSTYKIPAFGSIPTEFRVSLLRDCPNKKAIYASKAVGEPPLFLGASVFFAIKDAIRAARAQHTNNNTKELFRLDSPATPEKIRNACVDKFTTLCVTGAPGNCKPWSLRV
Xanthine dehydrogenase/oxidase (Bos taurus), sequence (P80457 whole entry, looked up): as the sequence (P80457 whole entry) above

As for `O=C(N/N=C/c1ccc(O)c(O)c1)c1cccnc1`, the pIC50 in assay [1] was 5.00. The Retention time in assay [2] was found to be 4.9 min. In addition, in assay [3], the pKi was 5.14. The Activity in assay [4] turned out to be 0.001 mAU. Regarding `CN(C)c1ccc(/C=N/NC(=O)c2cccnc2)cc1`, in assay [1], the IC50 entry is on record as “Not Active”. On the same count and under the same terms, the entry for `COc1ccc(/C=N/NC(=O)c2ccncc2)cc1OC` [VERAZIDE] is “Not Active”.

Turning to `COc1cccc(/C=N/NC(=O)c2ccncc2)c1O`, in assay [1], the pIC50 is 4.68. The same compound showed a pKi in assay [3] of 4.82. As for `COc1ccc(/C=N/NC(=O)c2cccnc2)cc1OC`, the IC50 result in assay [1] is on record as “Not Active”. On to `Cc1ccccc1/C=N/NC(=O)c1cccnc1`, for which the pIC50 in assay [1] was 3.74.

For `O=C(N/N=C/c1ccc(Cl)cc1)c1cccnc1`, in assay [1], the negative-log IC50 (pIC50) is 3.71. With `COc1ccc(O)c(/C=N/NC(=O)c2ccncc2)c1`, the IC50 entry in assay [1] is “Not Active”. Still for that read-out and setting: the entry for `O=C(N/N=C/c1ccc(Cl)cc1Cl)c1ccncc1` is “Not Active”.

As to `O=C(O)c1cccnc1` [NIACIN], in assay [5], the pIC50 was 3.29. As for `Oc1ncnc2[nH]ncc12` [ALLOPURINOL], the inhibition in vivo at 50 mg/kg in assay [6] was 100%. Further, the Retention time in assay [2] was determined as 4.93 min. For the same compound, the Activity in assay [4] was 166.3 mAU. Turning to `CSc1ccc(/C=N/NC(=O)c2cccnc2)cc1`, the IC50 entry in assay [1] is on record as “Not Active”. In the case of `CCOc1ccc(/C=N/NC(=O)c2cccnc2)cc1`, in assay [1], the pIC50 is 3.62. Take `O=C(N/N=C/c1cccc(O)c1)c1ccncc1`: the IC50 result in assay [1] is listed as “Not Active”. Same read-out and setting: under `O=C(N/N=C/c1ccccc1O)c1ccncc1` [SALINAZID] stands “Not Active”. Still for that read-out and setting: under `O=C(N/N=C/c1ccc(O)cc1O)c1ccncc1` stands “Not Active”.

Consider `CCOc1cccc(/C=N/NC(=O)c2ccncc2)c1O`, for which the negative-log IC50 (pIC50) in assay [1] is 4.26. The compound also gave a pKi in assay [3] of 4.29. For `CCOc1ccc(/C=N/NC(=O)c2ccncc2)cc1O`, the IC50 result in assay [1] was “Not Active”.

As for `O=C(N/N=C/c1ccccc1Br)c1cccnc1`, in assay [1], the pIC50 was 3.70. Still for that read-out and setting: under `O=C(N/N=C/c1cccc([N+](=O)[O-])c1)c1ccncc1` stands 3.76. For the compound `O=C(N/N=C/c1ccc(O)cc1)c1ccncc1`, the IC50 entry in assay [1] is on record as “Not Active”. Take `O=C(N/N=C/c1cccc(Cl)c1)c1cccnc1`: the pIC50 in assay [1] is 3.69. With `COc1ccccc1/C=N/NC(=O)c1cccnc1`, in assay [1], the IC50 entry was “Not Active”.

With `O=C(N/N=C/c1ccc(O)c(O)c1O)c1cccnc1`, in assay [1], the IC50 result is “Not Active”. `O=C(N/N=C/c1cc(O)cc(O)c1)c1cccnc1`: the pIC50 in assay [1] is 3.79. Regarding `O=C(N/N=C/c1ccccc1[N+](=O)[O-])c1cccnc1`, in assay [1], the IC50 result is listed as “Not Active”. On to `COc1ccc(/C=N/NC(=O)c2cccnc2)c(OC)c1OC`, for which the IC50 result in assay [1] is recorded as “Not Active”. `COc1ccc(O)c(/C=N/NC(=O)c2cccnc2)c1`: the IC50 entry in assay [1] was “Not Active”.

In the case of `CN(C)c1ccc(/C=N/NC(=O)c2ccncc2)cc1` [N'-(4-DIMETHYLAMINOBENZYLIDENE)ISONICOTINOHYDRAZIDE], the IC50 entry in assay [1] is “Not Active”. The same measure, in the same setting: under `CCOc1ccccc1/C=N/NC(=O)c1cccnc1` stands “Not Active”. On to `O=C(N/N=C/c1c(O)cc(O)cc1O)c1ccncc1`, for which, in assay [6], testing at 50 mg/kg gave an inhibition in vivo of 44%. Further, in assay [1], the pIC50 was 6.02. Besides, in assay [2], the Retention time was 4.92 min. Besides, the pKi in assay [3] is 6.09. The Activity in assay [4] is given as 73.5 mAU. Take `O=C(N/N=C/c1ccccc1)c1ccncc1` [N'-BENZYLIDENE ISONICOTINOHYDRAZIDE]: the IC50 entry in assay [1] was “Not Active”. On the same count and under the same terms, under `O=C(N/N=C/c1ccc(Cl)cc1Cl)c1cccnc1` stands “Not Active”; under `O=C(N/N=C/c1ccccc1Cl)c1ccncc1`, “Not Active”.

Consider `O=C(N/N=C/c1ccccc1)c1cccnc1` [NICOTINIC ACID BENZYLIDENE-HYDRAZIDE], for which, in assay [1], the pIC50 was 3.68. Consider `CCOc1cccc(/C=N/NC(=O)c2cccnc2)c1O`, for which the pIC50 in assay [1] was 3.58. Still for that read-out and setting: under `O=C(N/N=C/c1ccc(Cl)cc1)c1ccncc1` stands 3.75; under `O=C(N/N=C/c1cccc(Cl)c1)c1ccncc1` [N'-(3-CHLOROBENZYLIDENE)ISONICOTINOHYDRAZIDE], 3.69.

Take `O=C(N/N=C/c1ccccc1F)c1ccncc1`: the IC50 result in assay [1] is “Not Active”. Same read-out and setting: the entry for `CCOc1ccccc1/C=N/NC(=O)c1ccncc1` is “Not Active”.

`O=C(N/N=C/c1ccccc1F)c1cccnc1`: in assay [1], the pIC50 is 3.76. `O=C(N/N=C/c1cc([N+](=O)[O-])ccc1Cl)c1ccncc1`: the IC50 result in assay [1] was “Not Active”.

With `Cc1ccc(O)c(/C=N/NC(=O)c2cccnc2)c1`, the IC50 entry in assay [1] is listed as “Not Active”. On the same count and under the same terms, the entry for `COc1ccc(/C=N/NC(=O)c2ccncc2)cc1O` is “Not Active”. For `COc1cccc(/C=N/NC(=O)c2cccnc2)c1O`, in assay [1], the negative-log IC50 (pIC50) was 3.76. Take `COc1cccc(O)c1/C=N/NC(=O)c1cccnc1`: the IC50 result in assay [1] is “Not Active”. Still for that read-out and setting: under `O=C(N/N=C/c1cccc(O)c1)c1cccnc1` stands “Not Active”.

Regarding `O=C(N/N=C/c1ccc(O)c(O)c1)c1ccncc1`, the inhibition in vivo at 50 mg/kg in assay [6] stood at 28%. Moreover, the pIC50 in assay [1] is 4.91. The Retention time in assay [2] turned out to be 4.95 min. Besides, in assay [3], the pKi is 4.81. Also, the Activity in assay [4] turned out to be 47.4 mAU.

On to `CSc1ccc(/C=N/NC(=O)c2ccncc2)cc1`, for which, in assay [1], the IC50 entry is on record as “Not Active”. With `O=C(N/N=C/c1ccc(O)cc1)c1cccnc1`, in assay [1], the pIC50 is 3.74. Turning to `O=C(N/N=C/c1ccc([N+](=O)[O-])cc1)c1ccncc1` [N'-(4-NITROBENZYLIDENE)ISONICOTINOHYDRAZIDE], in assay [1], the IC50 result is listed as “Not Active”. For the compound `O=C(N/N=C/c1cccc([N+](=O)[O-])c1)c1cccnc1`, the pIC50 in assay [1] was 3.74.

For the compound `CCOc1ccc(/C=N/NC(=O)c2ccncc2)cc1OCC`, the IC50 entry in assay [1] was “Not Active”. As to `CCOc1ccc(/C=N/NC(=O)c2ccncc2)cc1`, the pIC50 in assay [1] is 3.48. In the case of `O=C(N/N=C/c1ccccc1[N+](=O)[O-])c1ccncc1`, the IC50 result in assay [1] is listed as “Not Active”. As to `O=C(N/N=C/c1ccc([N+](=O)[O-])cc1)c1cccnc1`, in assay [1], the IC50 entry is recorded as “Not Active”.

For the origin of these results see ChEMBL document CHEMBL4011602, “Xanthine oxidase inhibitory activity of nicotino/isonicotinohydrazides: A systematic approach from in vitro, in silico to in vivo studies” (Bioorg Med Chem, 2017).
